# Key:
# [1] = Half life in beagle dog at 2 mg/kg, iv by LC-MS/MS analysis; assay type: ADME, organism-based, Canis lupus familiaris; conditions: in vivo
# [2] = Clearance in beagle dog at 2 mg/kg, iv by LC-MS/MS analysis; assay type: ADME, organism-based, Canis lupus familiaris; conditions: in vivo
# [3] = target: Cyclin-dependent kinase 4/cyclin D1 (Homo sapiens) (UniProt P11802+P24385); test: Binding affinity to wild-type human full length CDK4/cyclinD1 (M1 to E303 residues) expressed in mammalian expression system assessed as remaining unbound target protein level at 1000 nM by Kinomescan method relative to control
# Procedure, shortened: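 KINOMEscan competitive binding profile at 1 μM inhibitor. Remaining target binding reported as percent of DMSO control.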
# [4] = target: Serine/threonine-protein kinase Chk1 (Homo sapiens) (UniProt O14757); test: Binding affinity to wild-type human partial length CHEK1 (M1 to G289 residues) expressed in bacterial expression system assessed as remaining unbound target protein level at 1000 nM by Kinomescan method relative to control
# Procedure, shortened: (§1)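 KINOMEscan competition binding profile across a panel of 468 kinases and mutants, with the inhibitor tested at a single concentration of 1 μM. Binding is reported as percent of control, meaning signal relative to a DMSO control.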
# [5] = target: Dual specificity protein kinase CLK3 (Homo sapiens) (UniProt P49761); test: Binding affinity to wild-type human full length CLK3 (M1 to R490 residues) expressed in bacterial expression system assessed as remaining unbound target protein level at 1000 nM by Kinomescan method relative to control
# Procedure, shortened: (§2)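 Single-point competition binding screen across a panel of 468 kinases and mutants, with the inhibitor at 1 μM. Binding is read out as percent of a DMSO control, and targets below 1 percent control were classed as strong binders.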
# [6] = target: Serine/threonine-protein kinase 17B (Homo sapiens) (UniProt O94768); test: Binding affinity to wild-type human full length DRAK2 (M1 to C372 residues) expressed in bacterial expression system assessed as remaining unbound target protein level at 1000 nM by Kinomescan method relative to control; procedure, shortened: as §2
# Serine/threonine-protein kinase 17B (Homo sapiens), sequence (O94768 whole entry, the tested form may be a part): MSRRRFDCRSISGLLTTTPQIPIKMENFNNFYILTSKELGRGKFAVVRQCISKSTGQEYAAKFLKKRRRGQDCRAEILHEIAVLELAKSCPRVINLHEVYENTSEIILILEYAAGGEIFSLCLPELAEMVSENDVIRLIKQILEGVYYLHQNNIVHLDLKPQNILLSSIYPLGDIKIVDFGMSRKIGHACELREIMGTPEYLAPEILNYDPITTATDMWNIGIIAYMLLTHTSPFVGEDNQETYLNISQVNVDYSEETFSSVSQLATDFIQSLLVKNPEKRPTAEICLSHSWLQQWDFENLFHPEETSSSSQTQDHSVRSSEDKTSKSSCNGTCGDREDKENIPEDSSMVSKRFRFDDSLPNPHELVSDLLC
# [7] = target: Ephrin type-B receptor 3 (Homo sapiens) (UniProt P54753); test: Binding affinity to wild-type human partial length EPHB3 (Q599 to T928 residues) expressed in bacterial expression system assessed as remaining unbound target protein level at 1000 nM by Kinomescan method relative to control
# [8] = target: Vascular endothelial growth factor receptor 3 (Homo sapiens) (UniProt P35916); test: Binding affinity to wild-type human partial length FLT4 (E821 to E1196 residues) expressed in bacterial expression system assessed as remaining unbound target protein level at 1000 nM by Kinomescan method relative to control
# [9] = target: Tyrosine-protein kinase Fyn (Homo sapiens) (UniProt P06241); test: Binding affinity to wild-type human partial length FYN (T243 to L534 residues) expressed in bacterial expression system assessed as remaining unbound target protein level at 1000 nM by Kinomescan method relative to control
# [10] = target: Leucine-rich repeat serine/threonine-protein kinase 2 (Homo sapiens) (UniProt Q5S007); test: Binding affinity to wild-type human partial length LRRK2 (H970 to E2527 residues) expressed in mammalian expression system assessed as remaining unbound target protein level at 1000 nM by Kinomescan method relative to control
# [11] = target: Mitogen-activated protein kinase kinase kinase kinase 5 (Homo sapiens) (UniProt Q9Y4K4); test: Binding affinity to wild-type human partial length MAP4K5 (M1 to P297 residues) expressed in bacterial expression system assessed as remaining unbound target protein level at 1000 nM by Kinomescan method relative to control
# Procedure, shortened: (§3)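 KINOMEscan binding panel of 468 kinases/mutants. Inhibitor was tested at a single concentration of 1 μM. Binding is reported as percent of control, defined relative to a DMSO control.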
# [12] = target: Dual specificity mitogen-activated protein kinase kinase 3 (Homo sapiens) (UniProt P46734); test: Binding affinity to wild-type human full length MEK3 (M1 to S318 residues) expressed in mammalian expression system assessed as remaining unbound target protein level at 1000 nM by Kinomescan method relative to control; procedure, shortened: as §1
# Dual specificity mitogen-activated protein kinase kinase 3 (Homo sapiens), sequence (P46734 whole entry, the tested form may be a part): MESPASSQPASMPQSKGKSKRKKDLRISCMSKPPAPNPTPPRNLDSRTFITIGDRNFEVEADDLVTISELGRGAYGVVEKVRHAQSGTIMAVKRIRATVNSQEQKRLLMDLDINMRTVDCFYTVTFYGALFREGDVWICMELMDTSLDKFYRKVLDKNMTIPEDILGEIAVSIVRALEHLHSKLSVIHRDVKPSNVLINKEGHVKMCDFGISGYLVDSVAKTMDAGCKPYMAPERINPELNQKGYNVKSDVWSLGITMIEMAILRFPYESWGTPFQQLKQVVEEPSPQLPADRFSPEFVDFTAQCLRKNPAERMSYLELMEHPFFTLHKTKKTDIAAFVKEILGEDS
# [13] = target: MAP kinase-interacting serine/threonine-protein kinase 2 (Homo sapiens) (UniProt Q9HBH9); test: Binding affinity to wild-type human partial length MKNK2 (G63 to S388 residues) expressed in mammalian expression system assessed as remaining unbound target protein level at 1000 nM by Kinomescan method relative to control
# [14] = target: Myosin light chain kinase family member 4 (Homo sapiens) (UniProt Q86YV6); test: Binding affinity to wild-type human partial length MYLK4 (V79 to S380 residues) expressed in bacterial expression system assessed as remaining unbound target protein level at 1000 nM by Kinomescan method relative to control; procedure, shortened: as §3
# Myosin light chain kinase family member 4 (Homo sapiens), sequence (Q86YV6 whole entry, the tested form may be a part): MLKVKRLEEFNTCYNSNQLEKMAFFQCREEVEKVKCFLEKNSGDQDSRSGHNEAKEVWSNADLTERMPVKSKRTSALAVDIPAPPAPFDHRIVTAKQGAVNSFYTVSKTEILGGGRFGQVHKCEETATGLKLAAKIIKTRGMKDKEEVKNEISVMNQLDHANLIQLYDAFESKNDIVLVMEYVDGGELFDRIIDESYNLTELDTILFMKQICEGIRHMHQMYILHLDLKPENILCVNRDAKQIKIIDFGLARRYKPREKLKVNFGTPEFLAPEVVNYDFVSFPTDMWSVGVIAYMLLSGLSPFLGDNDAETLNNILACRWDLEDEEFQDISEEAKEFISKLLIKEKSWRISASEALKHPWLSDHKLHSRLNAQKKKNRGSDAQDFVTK
# [15] = target: 1-phosphatidylinositol 3-phosphate 5-kinase (Homo sapiens) (UniProt Q9Y2I7); test: Binding affinity to wild-type human partial length PIKFYVE (F1512 to C2098 residues) expressed in mammalian expression system assessed as remaining unbound target protein level at 1000 nM by Kinomescan method relative to control
# 1-phosphatidylinositol 3-phosphate 5-kinase (Homo sapiens), sequence (Q9Y2I7 whole entry, the tested form may be a part): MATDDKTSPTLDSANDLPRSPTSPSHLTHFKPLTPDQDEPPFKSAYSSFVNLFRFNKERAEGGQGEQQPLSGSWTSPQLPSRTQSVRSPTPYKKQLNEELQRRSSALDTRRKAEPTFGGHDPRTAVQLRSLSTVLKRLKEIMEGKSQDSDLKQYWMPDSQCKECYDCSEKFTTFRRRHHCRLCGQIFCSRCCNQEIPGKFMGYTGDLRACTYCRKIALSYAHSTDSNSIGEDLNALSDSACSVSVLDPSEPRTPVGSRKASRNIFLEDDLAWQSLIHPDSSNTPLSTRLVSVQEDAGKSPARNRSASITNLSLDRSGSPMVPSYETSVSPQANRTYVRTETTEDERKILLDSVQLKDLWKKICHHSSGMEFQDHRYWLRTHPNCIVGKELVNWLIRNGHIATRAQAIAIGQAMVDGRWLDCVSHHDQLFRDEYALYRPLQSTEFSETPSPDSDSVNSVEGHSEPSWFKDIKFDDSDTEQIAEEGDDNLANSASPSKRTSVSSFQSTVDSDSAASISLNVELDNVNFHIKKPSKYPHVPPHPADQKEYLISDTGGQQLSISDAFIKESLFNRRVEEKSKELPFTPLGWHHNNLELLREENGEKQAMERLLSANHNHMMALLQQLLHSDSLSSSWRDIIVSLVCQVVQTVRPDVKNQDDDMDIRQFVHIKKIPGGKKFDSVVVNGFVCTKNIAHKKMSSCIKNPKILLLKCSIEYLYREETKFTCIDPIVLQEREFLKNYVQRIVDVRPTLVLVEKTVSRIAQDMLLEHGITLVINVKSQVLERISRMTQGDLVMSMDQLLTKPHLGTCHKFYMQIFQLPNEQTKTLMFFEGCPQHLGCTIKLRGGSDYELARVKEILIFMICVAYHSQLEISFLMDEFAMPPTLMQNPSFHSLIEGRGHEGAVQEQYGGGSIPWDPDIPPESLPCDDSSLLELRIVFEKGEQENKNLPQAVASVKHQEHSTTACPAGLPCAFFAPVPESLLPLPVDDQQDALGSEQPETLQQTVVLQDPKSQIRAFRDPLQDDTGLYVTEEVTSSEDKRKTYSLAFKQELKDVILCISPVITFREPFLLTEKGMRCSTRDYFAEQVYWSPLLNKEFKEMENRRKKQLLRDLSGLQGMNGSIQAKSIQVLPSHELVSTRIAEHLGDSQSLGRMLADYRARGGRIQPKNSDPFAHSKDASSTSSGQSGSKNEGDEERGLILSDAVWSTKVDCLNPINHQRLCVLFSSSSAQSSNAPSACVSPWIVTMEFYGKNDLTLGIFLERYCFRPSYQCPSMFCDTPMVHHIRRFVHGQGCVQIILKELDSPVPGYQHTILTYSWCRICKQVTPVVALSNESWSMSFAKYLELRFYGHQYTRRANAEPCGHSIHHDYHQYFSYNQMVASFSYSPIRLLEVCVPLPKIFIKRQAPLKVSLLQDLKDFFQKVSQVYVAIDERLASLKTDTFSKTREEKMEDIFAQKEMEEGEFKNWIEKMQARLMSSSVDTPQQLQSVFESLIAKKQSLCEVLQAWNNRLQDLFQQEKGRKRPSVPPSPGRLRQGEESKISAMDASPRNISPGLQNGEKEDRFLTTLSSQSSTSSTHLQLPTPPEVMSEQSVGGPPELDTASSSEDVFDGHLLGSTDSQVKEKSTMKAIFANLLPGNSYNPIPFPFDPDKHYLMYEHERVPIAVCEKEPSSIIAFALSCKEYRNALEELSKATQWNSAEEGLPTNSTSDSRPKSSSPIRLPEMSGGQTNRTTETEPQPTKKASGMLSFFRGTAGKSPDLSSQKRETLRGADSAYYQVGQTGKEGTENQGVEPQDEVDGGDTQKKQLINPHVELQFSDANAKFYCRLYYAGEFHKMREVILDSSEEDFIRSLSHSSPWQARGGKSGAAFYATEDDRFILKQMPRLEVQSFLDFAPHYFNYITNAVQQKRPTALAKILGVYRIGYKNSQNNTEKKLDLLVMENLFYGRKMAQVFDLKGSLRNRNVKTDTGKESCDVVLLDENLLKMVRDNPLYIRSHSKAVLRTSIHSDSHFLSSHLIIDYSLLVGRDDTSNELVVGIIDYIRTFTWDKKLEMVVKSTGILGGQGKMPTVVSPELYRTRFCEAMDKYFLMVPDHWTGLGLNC
# [16] = target: Serine/threonine-protein kinase PLK1 (Homo sapiens) (UniProt P53350); test: Binding affinity to wild-type human partial length PLK1 (A33 to F325 residues) expressed in mammalian expression system assessed as remaining unbound target protein level at 1000 nM by Kinomescan method relative to control
# [17] = target: Protein kinase C epsilon type (Homo sapiens) (UniProt Q02156); test: Binding affinity to wild-type human partial length PRKCE (A378 to P737 residues) expressed in mammalian expression system assessed as remaining unbound target protein level at 1000 nM by Kinomescan method relative to control
# [18] = target: Uncharacterized serine/threonine-protein kinase SBK3 (Homo sapiens) (UniProt P0C264); test: Binding affinity to wild-type human partial length SgK110 (L22 to R329 residues) expressed in bacterial expression system assessed as remaining unbound target protein level at 1000 nM by Kinomescan method relative to control
# [19] = target: Mitogen-activated protein kinase kinase kinase 7 (Homo sapiens) (UniProt O43318); test: Binding affinity to wild-type human partial length TAK1 (M1 to Q303 residues) expressed in mammalian expression system assessed as remaining unbound target protein level at 1000 nM by Kinomescan method relative to control
# [20] = target: Activated CDC42 kinase 1 (Homo sapiens) (UniProt Q07912); test: Binding affinity to wild-type human partial length TNK2 (S159 to D474 residues) expressed in bacterial expression system assessed as remaining unbound target protein level at 1000 nM by Kinomescan method relative to control
# [21] = target: Serine/threonine-protein kinase WNK3 (Homo sapiens) (UniProt Q9BYP7); test: Binding affinity to wild-type human partial length WNK3 (M1 to D434 residues) expressed in mammalian expression system assessed as remaining unbound target protein level at 1000 nM by Kinomescan method relative to control
# Serine/threonine-protein kinase WNK3 (Homo sapiens), sequence (Q9BYP7 whole entry, the tested form may be a part): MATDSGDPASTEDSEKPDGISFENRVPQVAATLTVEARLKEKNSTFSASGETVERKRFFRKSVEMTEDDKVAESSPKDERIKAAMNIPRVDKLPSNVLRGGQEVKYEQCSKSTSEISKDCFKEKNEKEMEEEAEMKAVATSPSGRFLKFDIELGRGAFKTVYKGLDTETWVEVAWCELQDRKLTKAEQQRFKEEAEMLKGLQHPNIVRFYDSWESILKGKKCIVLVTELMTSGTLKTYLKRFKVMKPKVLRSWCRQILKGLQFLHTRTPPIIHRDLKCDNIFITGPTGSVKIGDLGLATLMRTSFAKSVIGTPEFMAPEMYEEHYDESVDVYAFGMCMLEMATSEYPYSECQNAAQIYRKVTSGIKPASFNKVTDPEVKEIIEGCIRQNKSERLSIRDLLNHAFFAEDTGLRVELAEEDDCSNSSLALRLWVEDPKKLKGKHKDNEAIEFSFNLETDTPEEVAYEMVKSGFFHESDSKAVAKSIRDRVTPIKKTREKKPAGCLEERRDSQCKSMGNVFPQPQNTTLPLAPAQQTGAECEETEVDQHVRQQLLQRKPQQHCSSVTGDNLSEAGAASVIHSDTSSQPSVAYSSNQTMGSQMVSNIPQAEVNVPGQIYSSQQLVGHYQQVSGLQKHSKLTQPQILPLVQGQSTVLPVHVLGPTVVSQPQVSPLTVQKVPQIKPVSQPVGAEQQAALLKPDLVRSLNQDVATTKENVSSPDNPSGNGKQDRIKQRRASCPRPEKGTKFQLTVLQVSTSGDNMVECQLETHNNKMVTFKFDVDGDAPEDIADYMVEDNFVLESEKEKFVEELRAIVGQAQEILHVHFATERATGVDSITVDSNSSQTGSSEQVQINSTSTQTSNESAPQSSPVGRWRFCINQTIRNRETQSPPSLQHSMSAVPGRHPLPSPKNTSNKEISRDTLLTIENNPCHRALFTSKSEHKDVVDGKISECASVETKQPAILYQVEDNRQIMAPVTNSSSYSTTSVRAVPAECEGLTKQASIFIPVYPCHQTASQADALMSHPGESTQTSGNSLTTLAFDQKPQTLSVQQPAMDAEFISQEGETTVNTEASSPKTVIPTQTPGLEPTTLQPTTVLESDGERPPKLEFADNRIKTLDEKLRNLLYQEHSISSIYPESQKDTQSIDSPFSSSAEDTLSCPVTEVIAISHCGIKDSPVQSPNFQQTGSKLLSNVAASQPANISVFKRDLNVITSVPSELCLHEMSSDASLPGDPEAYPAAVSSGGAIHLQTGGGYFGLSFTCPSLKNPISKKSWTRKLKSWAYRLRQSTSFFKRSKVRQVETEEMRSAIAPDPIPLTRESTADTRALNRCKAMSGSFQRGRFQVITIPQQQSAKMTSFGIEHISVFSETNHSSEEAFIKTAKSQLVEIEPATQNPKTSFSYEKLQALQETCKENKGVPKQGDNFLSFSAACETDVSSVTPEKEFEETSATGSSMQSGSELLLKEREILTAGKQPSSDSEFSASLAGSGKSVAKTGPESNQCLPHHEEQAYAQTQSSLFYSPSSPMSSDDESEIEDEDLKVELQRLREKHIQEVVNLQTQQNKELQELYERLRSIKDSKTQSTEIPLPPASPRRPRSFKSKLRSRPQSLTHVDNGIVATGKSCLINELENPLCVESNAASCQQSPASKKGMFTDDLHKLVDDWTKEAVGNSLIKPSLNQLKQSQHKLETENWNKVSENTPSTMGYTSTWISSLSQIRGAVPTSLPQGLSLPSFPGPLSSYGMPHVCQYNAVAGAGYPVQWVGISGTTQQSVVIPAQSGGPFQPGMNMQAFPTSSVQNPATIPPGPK
# Homo sapiens = organism: Homo sapiens; test: Selectivity ratio of IC50 for recombinant full length His-tagged human CDK7/cyclin H/MNAT1 to IC50 for recombinant full length His-tagged human CDK9/CyclinT1
smiles,measurement,setting,value
COCCN[C@H]1CC[C@H](Nc2cc(-c3csc(NCC4(C#N)CCOCC4)n3)c(Cl)cn2)CC1,half-life,[1],13.1 h
same,clearance,[2],11.9 mL/min/kg
same,Activity,[3],69%
same,Activity,[4],91%
same,Activity,[5],92%
same,Activity,[6],89%
same,Activity,[7],100%
same,Activity,[8],88%
same,Activity,[9],83%
same,Activity,[10],100%
same,Activity,[11],95%
same,Activity,[12],86%
same,Activity,[13],97%
same,Activity,[14],94%
same,Activity,[15],95%
same,Activity,[16],75%
same,Activity,[17],93%
same,Activity,[18],89%
same,Activity,[19],100%
same,Activity,[20],95%
same,Activity,[21],97%
same,Ratio IC50,Homo sapiens,> 1000

# Reference: ChEMBL document CHEMBL4261600 (Eur J Med Chem, 2018)
